Consider 1 molecule from BindingDB's records for PubMed 35512565 (Baylor College of Medicine, 2022).

In the assay the target is Histone acetyltransferase p300 (Homo sapiens, UniProt Q09472). The assay can be described thus: Inhibition of human p300 HAT domain (1195 to 1673 residues) using histone H3 peptide and acetyl-coA as substrates preincubated for 10 mins followed by substrate addition and measured after 30 mins by beckman scintillation counting analysis. The method in brief:
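Recombinant human p300 HAT domain (10 nM) was preincubated with a dilution series of inhibitor for 10 min at 25 °C in 50 mM phosphate buffer, pH 7.0, with 0.01% Brij-35. The reaction was started with histone H3(1-21) peptide (20 μM) and Ac-CoA (1 μM ³H-Ac-CoA plus 19 μM unlabelled) and run 30 min at 25 °C. It was stopped with formic acid, spotted on P81 paper, washed 3× with 50 mM NaHCO₃, and counted by scintillation. IC50 came from a sigmoidal fit, mean of ≥3 experiments.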

Chain of Histone acetyltransferase p300 (Q09472 whole entry, the tested form may be a part): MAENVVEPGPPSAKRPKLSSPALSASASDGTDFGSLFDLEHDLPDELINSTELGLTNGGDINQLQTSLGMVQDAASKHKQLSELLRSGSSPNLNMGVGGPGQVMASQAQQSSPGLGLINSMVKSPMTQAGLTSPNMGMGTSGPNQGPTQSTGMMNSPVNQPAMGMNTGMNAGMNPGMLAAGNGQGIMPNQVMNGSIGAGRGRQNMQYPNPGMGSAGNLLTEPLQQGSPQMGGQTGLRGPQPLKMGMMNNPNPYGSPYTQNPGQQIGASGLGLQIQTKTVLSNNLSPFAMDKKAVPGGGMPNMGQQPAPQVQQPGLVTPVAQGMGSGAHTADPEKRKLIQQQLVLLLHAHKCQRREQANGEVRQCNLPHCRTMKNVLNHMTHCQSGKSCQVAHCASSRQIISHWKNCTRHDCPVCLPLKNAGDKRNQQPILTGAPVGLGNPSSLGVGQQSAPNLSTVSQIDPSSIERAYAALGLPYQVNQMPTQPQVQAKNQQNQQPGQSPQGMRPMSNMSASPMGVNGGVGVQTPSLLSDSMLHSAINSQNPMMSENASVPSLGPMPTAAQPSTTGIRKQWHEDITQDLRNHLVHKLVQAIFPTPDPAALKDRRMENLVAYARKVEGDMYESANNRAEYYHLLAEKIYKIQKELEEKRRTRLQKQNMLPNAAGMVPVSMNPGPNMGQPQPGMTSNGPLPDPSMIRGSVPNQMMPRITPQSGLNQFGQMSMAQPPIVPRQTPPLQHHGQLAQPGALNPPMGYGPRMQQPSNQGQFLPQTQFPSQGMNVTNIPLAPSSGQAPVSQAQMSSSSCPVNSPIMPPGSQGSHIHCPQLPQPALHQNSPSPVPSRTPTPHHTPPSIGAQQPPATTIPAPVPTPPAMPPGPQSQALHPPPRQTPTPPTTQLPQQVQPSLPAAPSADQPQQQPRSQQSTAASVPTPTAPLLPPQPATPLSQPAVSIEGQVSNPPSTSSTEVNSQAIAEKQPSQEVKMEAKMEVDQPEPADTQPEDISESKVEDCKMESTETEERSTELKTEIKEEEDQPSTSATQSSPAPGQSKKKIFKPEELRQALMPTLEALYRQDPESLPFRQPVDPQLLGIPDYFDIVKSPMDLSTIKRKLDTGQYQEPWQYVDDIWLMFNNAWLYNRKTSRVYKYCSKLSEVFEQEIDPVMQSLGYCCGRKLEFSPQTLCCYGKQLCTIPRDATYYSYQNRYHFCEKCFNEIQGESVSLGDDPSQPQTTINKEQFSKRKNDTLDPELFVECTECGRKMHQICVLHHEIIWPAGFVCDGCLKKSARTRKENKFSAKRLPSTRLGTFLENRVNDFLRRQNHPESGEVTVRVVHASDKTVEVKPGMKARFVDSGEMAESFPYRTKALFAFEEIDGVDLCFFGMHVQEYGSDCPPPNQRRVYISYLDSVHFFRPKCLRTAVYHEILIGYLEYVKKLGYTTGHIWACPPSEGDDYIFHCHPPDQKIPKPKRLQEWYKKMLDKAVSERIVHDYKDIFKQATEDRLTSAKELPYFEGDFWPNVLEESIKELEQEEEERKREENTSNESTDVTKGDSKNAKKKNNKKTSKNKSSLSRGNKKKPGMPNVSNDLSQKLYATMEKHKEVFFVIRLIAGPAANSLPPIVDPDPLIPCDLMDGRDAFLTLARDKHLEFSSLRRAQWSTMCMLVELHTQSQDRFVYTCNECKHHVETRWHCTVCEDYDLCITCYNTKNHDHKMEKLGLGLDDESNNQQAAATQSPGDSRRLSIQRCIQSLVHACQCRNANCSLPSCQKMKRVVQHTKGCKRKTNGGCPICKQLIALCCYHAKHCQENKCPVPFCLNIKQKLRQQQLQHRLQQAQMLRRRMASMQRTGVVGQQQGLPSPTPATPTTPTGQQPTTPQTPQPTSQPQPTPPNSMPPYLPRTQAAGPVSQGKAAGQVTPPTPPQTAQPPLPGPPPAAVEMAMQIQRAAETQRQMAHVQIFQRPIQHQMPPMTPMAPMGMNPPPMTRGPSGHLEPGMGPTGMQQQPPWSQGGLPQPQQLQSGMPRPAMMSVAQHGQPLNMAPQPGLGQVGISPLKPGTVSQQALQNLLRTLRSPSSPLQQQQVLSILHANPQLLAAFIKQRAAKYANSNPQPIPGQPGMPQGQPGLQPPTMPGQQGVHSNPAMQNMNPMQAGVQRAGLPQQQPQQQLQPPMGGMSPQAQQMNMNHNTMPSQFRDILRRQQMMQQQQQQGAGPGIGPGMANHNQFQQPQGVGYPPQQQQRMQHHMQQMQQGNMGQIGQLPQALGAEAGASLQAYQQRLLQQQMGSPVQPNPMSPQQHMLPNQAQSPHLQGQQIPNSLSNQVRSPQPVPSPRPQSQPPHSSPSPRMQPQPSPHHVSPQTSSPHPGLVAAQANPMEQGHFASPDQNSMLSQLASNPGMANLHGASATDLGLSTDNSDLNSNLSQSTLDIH

Turning to `Brc1ccc(-c2ncc(OCC3CCNCC3)nc2-c2ccc(Br)c(Br)c2)cc1Br`, half-maximal inhibition (IC50) required 10 µM.
